# In paper PMC3201796 (Cell host & microbe, 2011):
# Read-outs that look alike come from different tables or passages of the source.
# How the values were obtained:
# HSV-2 [1] = format: cell-based; conditions: day 6, M/M
# HSV-1 = assay: HSV-1-infected athymic nude mice; format: in vivo
# How it was run: (§1)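 Female NMRI athymic nude or hairless mice (~20 g, ~4 weeks; groups of five) scarified over ~1 cm² lumbosacral area with HSV-1 KOS (5×10^3 PFU) or HSV-2 G (5×10^2). Test compound 1% in 100% DMSO or CAPRISA 004-type gel, topical twice daily for 5 days from 1-2 h post-infection; same vehicle without drug as placebo. Lesions and mortality recorded over one month; Kaplan-Meier survival, log-rank test.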
# HSV-1F = assay: Human tonsillar tissue ex vivo infected with HSV-1; format: cell-based
# [2] = in vivo; cited from earlier work
# [3] = tested on: HSV-2 (strain NS and RV-124); assay: Virus yield reduction assay; format: cell-based
# How it was run: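 HEL monolayers infected with HSV-2 clinical isolates NS or RV-124 at two moi for 2 h at 37 °C, then washed and given test compound in duplicate. At 24, 48 and 72 h, virus released by freeze-thaw and titrated by plaque assay on HEL cells.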
# Cytostatic activity [4] = format: cell-based; conditions: human, HEL cells, non-infected
# PHKs = assay: Cytotoxicity by cell morphology; format: cell-based, human; conditions: non-infected
# How it was run: (§2)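 Run in non-infected cultures in parallel with the antiviral assay. Cells exposed to test compound and examined microscopically at day 3. MCC is the lowest concentration giving a detectable change in cell morphology.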
# HIV-1LAI = assay: Tonsillar tissue coinfected with HSV-2G and HIV-1LAI, p24 release; format: cell-based; conditions: 66 μg/ml
# How it was run: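 Tonsil tissue blocks (~2 mm) kept on collagen sponge at the air–liquid interface; 27 blocks per condition (9 per well). Infected with HSV-2 strain G, then HIV-1 LAI. Test compound added 12 h before infection and replenished at each medium change for the whole culture. p24 in medium over 3-day periods measured by bead-based assay. Six donors; means ± SEM.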
# HSV-2G [5] = assay: Tonsillar tissue coinfected with HSV-2G and HIV-1LAI, HSV-2 DNA release; format: cell-based; conditions: 66 μg/ml; coinfected with HIV-1LAI; n=6
# How it was run: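 Human tonsillar tissue blocks sequentially infected with HSV-2 G then HIV-1 LAI; 27 blocks per condition, 9 per well in 3 ml medium. Tenofovir at 66 µg/ml kept throughout culture; untreated donor-matched tissues as control. HSV-2 DNA release into medium measured by quantitative real-time PCR; release pooled from 27 blocks per donor; 6 donors.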
# [6] = MTT viability assay in epithelial TZM-Bl cells; format: cell-based, human; conditions: up to 1,000 μg/ml; data not shown
# How it was run: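 Confluent TZM-Bl epithelial monolayers exposed to a range of test compound concentrations for 3–4 days, then given MTT dye. Viable cells convert it to formazan, measured by optical density.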
# HSV-2 [7] = assay: HSV-2 cytopathicity in primary monocyte/macrophage cultures; format: cell-based; conditions: day 6, M/M
# HIV-1 = conditions: 1% vaginal gel, 889 women, CAPRISA 004; ref Abdool Karim et al., 2010; cited from earlier work
# HSV-2 [8] = format: cell-based; conditions: for Virus production (TCID50/ml): M/M
# HSV-2G [9] = assay: Organotypic epithelial raft cultures infected with HSV-2; format: cell-based
# HSV-2 [10] = conditions: 1% vaginal gel, CAPRISA 004; ref Cates, 2010; cited from earlier work
# Cytostatic activity [11] = format: cell-based; conditions: human, PHKs, non-infected
# HSV-2G [12] = assay: Human cervico-vaginal tissue ex vivo infected with HSV-2G; format: cell-based; conditions: 150 μg/ml
# HSV-2 [13] = assay: HSV-2-infected athymic nude mice; format: in vivo
# How it was run: as §1
# HSV-1KOS = assay: Organotypic epithelial raft cultures infected with HSV-1; format: cell-based
# HEL cells = assay: Cytotoxicity by cell morphology; format: cell-based, human
# How it was run: as §2
# HSV-2G, HSV-2MS = assay: Human tonsillar tissue ex vivo infected with HSV-2; format: cell-based; conditions: 66 μg/ml
# HSV-1 and HSV-2 = format: cell-based; conditions: Fibroblast, read-out: EC50 values (inhibition of cytopathicity), range
# How it was run: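 HEL fibroblasts or primary human keratinocytes (from neonatal foreskin) infected at 100 TCID50 per strain and grown 3 days at 37 °C, 5% CO2, with a range of test compound concentrations. CPE scored visually. […] Means of at least two independent experiments, ± SD.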
# [14] = 1% gel as in CAPRISA 004, topical
# [15] = 1% in DMSO, topical, 5 days from day of infection
smiles,measurement,setting,value
"C[C@H](Cn1cnc2c(N)ncnc21)OCP(=O)(O)O [Tenofovir, (R)-9-[2-(phosphonylmethoxypropyl)adenine]]",Virus production (PFU/ml),HSV-2 [1]; 0.04 μg/ml,8.5×10^4 PFU/ml
same,Virus production (PFU/ml),HSV-2 [1]; 0.2 μg/ml,7.3×10^4 PFU/ml
same,Virus production (PFU/ml),HSV-2 [1]; 1 μg/ml,6.6×10^4 PFU/ml
same,Virus production (PFU/ml),HSV-2 [1]; 5 μg/ml,1.9×10^4 PFU/ml
same,Virus production (PFU/ml),HSV-2 [1]; 20 μg/ml,2.2×10^3 PFU/ml
same,Virus production (PFU/ml),HSV-2 [1]; 100 μg/ml,No virus
same,Virus production (PFU/ml),HSV-2 [1]; 500 μg/ml,No virus
same,appearance of lesions and death vs placebo gel,HSV-1; [14],delayed the appearance of herpesvirus-related lesions and subsequent death
same,morbidity and survival,HSV-1; [15],statistically significant suppression of morbidity and prolonged the survival
same,reduction of replication vs donor-matched untreated tissue,"HSV-1F; 66 μg/ml, HSV-1F",99 ± 0.1%
same,EC50,"HSV-1F; Human alphaherpesvirus 1, in Homo sapiens, read-out: EC50 for HSV suppression",7 µg/mL
same,AUC24hr in cervico-vaginal fluid,[2],18600 µg·h/mL
same,level in cervico-vaginal fluid at 24 hr post drug exposure,[2],~ 100 μg/ml
same,changes in cell number,"[3]; HEL cells, any drug concentration",no changes in cell number
same,EC99 (drug concentration that decreases virus titers by two orders of magnitude),"[3]; HSV-2 RV-124 and NS, two moi, 24, 48, 72 h post-infection, PFU reduction",214 to 390 µg/mL
same,CC50 at 3 days,Cytostatic activity [4],547 ± 39 µg/mL
same,Cell toxicity MCC (minimum cytotoxic concentration),PHKs,>200 µg/mL
same,inhibition of HIV-1LAI,HIV-1LAI,inhibited completely
same,suppression of HSV-2G replication,HSV-2G [5],96 ± 1%
same,MTT dye viability testing,[6],did not show measurable toxicity
same,Cytopathicity (CPE) (%),HSV-2 [7]; 0.04 μg/ml,85%
same,Cytopathicity (CPE) (%),HSV-2 [7]; 0.2 μg/ml,80%
same,Cytopathicity (CPE) (%),HSV-2 [7]; 5 μg/ml,60%
same,Cytopathicity (CPE) (%),HSV-2 [7]; 20 μg/ml,5%
same,Cytopathicity (CPE) (%),HSV-2 [7]; 100 μg/ml,None
same,Cytopathicity (CPE) (%),HSV-2 [7]; 500 μg/ml,None
same,reduction of HIV-1 sexual transmission,HIV-1,39%
same,Virus production (TCID50/ml),"HSV-2 [8]; 0.04 μg/ml, day 6",3.2×10^5 TCID50/ml
same,Virus production (TCID50/ml),"HSV-2 [8]; 0.2 μg/ml, day 6",3×10^5 TCID50/ml
same,HSV-2 production,"HSV-2 [8]; 1 μg/ml or 0.2 μg/ml, no significant protective effect",2.4 to 3.0 × 10^5 TCID50/ml
same,Virus production (TCID50/ml),"HSV-2 [8]; 1 μg/ml, day 6",2.4×10^5 TCID50/ml
same,Virus production (TCID50/ml),"HSV-2 [8]; 5 μg/ml, day 6",7.2× 10^4 TCID50/ml
same,Virus production (TCID50/ml),"HSV-2 [8]; 20 μg/ml, day 6",1.3×10^4 TCID50/ml
same,drop in HSV-2 production,"HSV-2 [8]; 20 μg/ml, from 3.7 × 10^5 TCID50/ml in untreated",more than one log10
same,Virus production (TCID50/ml),"HSV-2 [8]; 100 μg/ml, day 6",No virus
same,Virus production (TCID50/ml),"HSV-2 [8]; 500 μg/ml, day 6 post infection",No virus
same,HSV-2 replication in M/M,HSV-2 [8]; 500 and 100 μg/ml,completely suppressed
same,activity against HSV-2 in rafts,HSV-2G [9]; 2 μg/ml,inactive
same,log10 reduction in virus production,HSV-2G [9]; 50 μg/ml,1.75 log10
same,protection of virus-induced cytopathicity,HSV-2G [9]; 200 μg/ml,complete CPE protection
same,log10 reduction in virus production,"HSV-2G [9]; 200 μg/ml, 5 days of treatment",5.4 log10
same,protection of raft epithelium (histology),HSV-2G [9]; 20 and 5 μg/ml,partially protective
same,reduction of the risk of acquisition of HSV-2,HSV-2 [10],51%
same,CC50 at 3 days,Cytostatic activity [11],> 50 µg/mL
same,reduction of HSV-2G replication (averaged over experiments),HSV-2G [12],78 ± 9%
same,HSV-2G DNA in culture medium,"HSV-2G [12]; untreated 6.6 log10 copies/ml, n=5",5.5 log10 copies/mL
same,appearance of lesions and death vs placebo gel,HSV-2 [13]; [14],delayed the appearance of herpesvirus-related lesions and subsequent death
same,morbidity and survival,HSV-2 [13]; [15],statistically significant suppression of morbidity and prolonged the survival
same,log10 reduction in virus production,HSV-1KOS; 50 μg/ml,0.81 log10
same,protection of virus-induced cytopathicity,HSV-1KOS; 200 μg/ml,complete CPE protection
same,log10 reduction in virus production,"HSV-1KOS; 200 μg/ml, 5 days of treatment",2.6 log10
same,Cell toxicity MCC (minimum cytotoxic concentration),"HEL cells; HEL, non-infected, cell morphology",>400 µg/mL
same,cytotoxicity as assessed from HEL cell morphology,HEL cells; highest drug concentrations used (500 μg/ml),no signs of tenofovir cytotoxicity
same,reduction of replication vs donor-matched untreated tissue,"HSV-2G, HSV-2MS; HSV-2G",87 ± 12%
same,reduction of replication vs donor-matched untreated tissue,"HSV-2G, HSV-2MS; HSV-2MS",91.7 ± 3.2%
same,EC50,HSV-1 and HSV-2,103 to 193 µg/mL
